“Also recorded” adds a separate entry of the source. Each block holds one molecule with its values, some of them ahead of it.
Key:
[1] = system: CT-L activity of purified 20S human proteasomes (β5, β5i, β1i); assay: Enzyme kinetics assay, CT-L activity of purified 20S proteasomes; assay type: biochemical; settings: for Activation of the CT-L activity of proteasomes: at 10 μM, purified proteasomes; for Inhibition of the CT-L activity of purified proteasomes: purified 20S CP and IP, β5, β5i, β1i, result in words
How it was run: (§1)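 Purified human 20S constitutive and immunoproteasome (0.5 µg/mL) was preincubated with test compound for 30 min at room temperature in 20 mM Tris-HCl, 0.5 mM EDTA, 0.035% SDS. Reactions were started with a subunit-selective AMC substrate: β1 Ac-nLPnLD-AMC 100 µM; β2/β2i Boc-LRR-AMC 200 µM; β5 Ac-WLA-AMC 20 µM; β1i Ac-PAL-AMC 100 µM; β5i Ac-ANW-AMC 100 µM. AMC fluorescence (ex 360/em 460 nm) was followed for 90 min at room temperature.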

[2] = molecular target: C-L activity responsible β1 subunit of purified 20S human proteasome (Homo sapiens, UniProt P28072); assay: Enzyme kinetics assay, C-L activity of purified 20S proteasome; assay type: biochemical; settings: result in words
How it was run: as §1

[3] = system: proteasome in RPMI 8226 cell lysates (Suc-LLVY-AMC hydrolysis); assay: Jump dilution reversibility assay; assay type: biochemical, human
How it was run: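 RPMI 8226 lysate (30 µg total protein) was incubated with test compound at 10 µM in 20S proteasome assay buffer for 30 min at room temperature. Baseline Suc-LLVY-AMC hydrolysis was recorded in a cuvette. The mixture was then rapidly diluted 25-fold in assay buffer (10 to 0.4 µM compound), and substrate hydrolysis was monitored for about 30 min.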

[4] = molecular target: T1, proteasomal C-L activity of RPMI 8226 cell extracts (Homo sapiens, UniProt P28072); assay: C-L activity of proteasomes in cell extracts; assay type: biochemical; settings: result in words
T1 sequence (P28072 1-239): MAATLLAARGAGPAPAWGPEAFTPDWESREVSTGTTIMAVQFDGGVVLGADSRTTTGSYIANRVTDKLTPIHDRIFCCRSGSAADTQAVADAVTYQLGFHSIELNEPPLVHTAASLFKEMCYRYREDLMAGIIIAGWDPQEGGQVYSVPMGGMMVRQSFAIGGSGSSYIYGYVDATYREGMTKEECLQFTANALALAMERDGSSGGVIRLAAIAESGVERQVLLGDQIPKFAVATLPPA
How it was run: (§2)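 Cytosolic extracts of RPMI-8226 cells were prepared by the Kisselev and Goldberg method and used in place of purified 20S proteasome. Hydrolysis of fluorogenic substrates was measured as AMC release: Suc-LLVY-AMC for CT-L, Z-LLE-AMC for C-L and Boc-LRR-AMC for T-L activity. Fluorescence was read at excitation 360 and emission 460 nm.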

[5] = system: proteasomal T-L activity of RPMI 8226 cell extracts; assay: T-L activity of proteasomes in cell extracts; assay type: biochemical, human; settings: result in words
How it was run: as §2

[6] = system: cancer cell lines including LNCaP prostate cancer cells; assay: Cytotoxicity of G4-1 in cancer cell lines; assay type: cell-based, human; settings: variety of cancer cell lines including LNCaP; 72 h
How it was run: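 Log-phase adherent cells were seeded at 7,000–10,000 per well; suspension RPMI 8226 cells were pelleted and seeded at 10,000 per well. Viability was read after 72 h by CellTiter Glo luminescence or CellTiter 96 Aqueous One absorbance.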

LNCaP tumors = assay: In vivo efficacy assay, LNCaP xenograft; set-up: species or system mouse; settings: 5 mg/kg i.p. twice a week for 4 weeks
[7] = system: BxPC-3 cell lines with acquired resistance to bortezomib or carfilzomib; assay: Cytotoxicity in bortezomib- or carfilzomib-resistant BxPC-3 sublines; assay type: cell-based, human; settings: BxPC-3 sublines adapted to 60 nM bortezomib or 200 nM carfilzomib
[8] = system: proteasomal CT-L activity of RPMI 8226 cell extracts; assay: CT-L activity of proteasomes in cell extracts; assay type: biochemical, human; settings: result in words
How it was run: as §2

Compound: Cc1ccc(OS(=O)(=O)c2cccc(C(F)(F)F)c2)c(-c2cc(C3CCCCC3)n(CCN[C@@H]3CCNC3)n2)c1 [G4-40]
Inhibition of the CT-L activity of purified proteasomes [1]: potently inhibit

Compound: Cc1ccc(OS(=O)(=O)c2cccc(C(F)(F)F)c2)c(-c2cc(-c3ccccc3)n(CCN[C@@H]3CCNC3)n2)c1 [G4]
Inhibition of the CT-L activity of purified proteasomes [1]: potently inhibit; also recorded: selectively inhibits; also recorded: preferentially inhibits
Inhibition of the C-L activity (β1) of purified proteasome [2]: selectively inhibits; also recorded: preferentially inhibits

Compound: Cc1ccc(OS(=O)(=O)c2cccc(C(F)(F)F)c2)c(-c2cc(-c3ccccc3)n(CC(=O)N[C@@H]3CCNC3)n2)c1 [G4-1]
Inhibition of proteasomal activity after preincubation ([3]; 10 μM, 30 min preincubation with RPMI 8226 cell extracts): nearly complete inhibition
Inhibitor dissociation half-life ([3]; after 25-fold dilution from 10 to 0.4 μM): approximately 3.2 min
Mode of proteasome inhibition ([3]; jump dilution, upward curvature of progress curve): reversibility
Inhibition of proteasomal C-L activity of cell extracts [4]: effectively inhibit
Activity against the T-L activity of cell extracts [5]: no activity
Anticancer activity against cancer cell lines [6]: good anticancer activity
Inhibition of the CT-L activity of purified proteasomes [1]: most potent inhibitor
Body weight of mice over the course of treatment (LNCaP tumors): maintained normal weight gain
Systemic toxicity in mice (LNCaP tumors): without apparent systemic toxicity
Tumor growth in vivo (LNCaP tumors; nude mice bearing LNCaP tumors): effectively suppressed tumor growth
Impact of acquired resistance to bortezomib or carfilzomib on anticancer effect [7]: not negatively impacted
Inhibition of proteasomal CT-L activity of cell extracts [8]: effectively inhibit

Compound: Cc1ccc(OS(=O)(=O)c2cccc(C(F)(F)F)c2)c(-c2cc(C3CCCN(C(=O)N[C@@H]4CCNC4)C3)n(CCN[C@@H]3CCNC3)n2)c1 (stereo partly shown) [G4-42]
Inhibition of the CT-L activity of purified proteasomes [1]: potently inhibit

Compound: Cc1ccc(OS(=O)(=O)c2cccc(C(F)(F)F)c2)c(-c2cc(C3CCCNC3)n(CCN[C@@H]3CCNC3)n2)c1 (stereo partly shown) [G4-41]
Inhibition of the CT-L activity of purified proteasomes [1]: potently inhibit

Other lines, results leading:

Activation of the CT-L activity of proteasomes [1]: up to 200%
Compound: Cc1ccc(OS(=O)(=O)c2ccc(F)c([N+](=O)[O-])c2)c(-c2cc(-c3ccccc3)n(CCN[C@@H]3CCNC3)n2)c1 [G4–21]

Activation of the CT-L activity of proteasomes [1]: up to 200%
Compound: CC1=C(COC(=O)Cn2nc(-c3cc(C)ccc3OS(=O)(=O)c3cccc(C(F)(F)F)c3)cc2-c2ccccc2)Cc2ccccc21 [G4-16]

Reference: publication PMC11790068 (Journal of medicinal chemistry, 2015)
